Screening results (PubChem BioAssay)
This is one part of a sample in which hits are shown more often than they occur.
ALR H2O2 inh – blocks human ALR sulfhydryl oxidase activity; AID 485317; inhibition, % (no concentration beside the values); P55789; hit rate 3.8% among 290,000; purified ALR, DTT oxidation, H2O2 HRP-luminol luminescence;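 active = mean replicate inhibition above about 79%, with every replicate also reaching it, limit read from the data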
Target sequence (P55789 whole entry, looked up): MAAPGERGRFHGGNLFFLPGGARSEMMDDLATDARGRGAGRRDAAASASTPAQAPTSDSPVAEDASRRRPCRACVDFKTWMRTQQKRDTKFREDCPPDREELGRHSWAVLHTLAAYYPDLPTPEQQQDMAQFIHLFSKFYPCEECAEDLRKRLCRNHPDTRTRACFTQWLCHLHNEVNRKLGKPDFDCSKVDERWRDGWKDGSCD
T cell HTS – T cell immune modulators affecting CD8 T cell-vesicle binding; 2C CD8+ T cell-vesicle binding, flow cytometry; hits give low values; response (vesicle binding), % at 7 µM; hit rate 0.068% among 330,000; AID 2052;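 active = response, share of CD8 T cells binding vesicles, and their 90th percentile fluorescence all below set limits, cut at about 80% in these data, passing the limit was not always enough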;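 also: values below 100% mean blocked vesicle binding to the CD8+ T cells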
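Material: murine 2C transgenic CD8+ T lymphocytes / Also added: QL9-peptide-loaded Drosophila micro-vesicles bearing Ld, ICAM-1 and B7-1 / Schedule: binding step 1.5 h, 37 °C, antibody labelling 20 min, ice / Signal: flow cytometry, PE anti-B7-1 (FL2) versus Alexa647 anti-CD8 (FL8), PFA-fixed / Evaluation: percent CD8+ FL2 mean versus row control / Benchmarks: naked versus QL9-loaded vesicles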
N-glyco inh – N-linked glycosylation inhibition; D54 ERlucT glycosylation luciferase reporter, 24 h; percent of 100 nM tunicamycin response; hit rate 0.23% among 360,000; reporter increase, % at 12.5 µM;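 active = mean luciferase reporter signal, scaled so untreated is 0 and the glycosylation-blocking control 100, at or above a set limit in every replicate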;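 also: luciferase carries N-glycosylation sites so blocking glycosylation raises the light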
Each line names hits and unclear results; the compound was inactive in the other large screens.

O=C(CCOc1ccccc1)Nc1ccnn1C1CCN(C(=O)CCC(F)(F)F)CC1	none
CCN1/C(=C/c2ccc3cc(C)ccc3[n+]2CC)Sc2ccccc21	none
Clc1cccc(Cc2c(C3CCCCC3)nc3ccc(Cl)cn23)c1	none (no result: ALR H2O2 inh, T cell HTS)
CCN(CC)S(=O)(=O)c1ccc(N2CCCC2)c(NC(=O)c2nn(C)c(=O)c3ccccc23)c1	none
CCN(CC)S(=O)(=O)c1cccc(C(=O)N/N=C/c2cccc(O)c2O)c1	none
CCN(CC)CCn1c(=S)[nH]c2ccccc2c1=O	none
CNC(=S)NNC(=O)c1sc2cc(C(F)(F)F)cnc2c1-c1ccccn1	none
c1ccc2c(c1)CCN(c1nc3cc4c(cc3s1)OCO4)C2	none
COCCCNC(=O)CCn1nc(-c2ccc(Cl)cc2)ccc1=O	none
Cc1cccc(NC(=O)Nc2ccc(S(=O)(=O)Nc3onc(C)c3C)cc2)c1	none
COCC1CCN(Cc2c(C(=O)N3CCc4ccccc4C3)nc3ccc(Cl)cn23)C1 (stereo not given)	none
CCc1c(O)nc(SCC(=O)Nc2c(C)cccc2C)n(-c2ccc(F)cc2)c1=O	none (no result: ALR H2O2 inh, T cell HTS)
CC(=O)c1ccc(N(C)C)cc1	none
CCC(C)c1c(O)nc(SCC(=O)Nc2ccccc2)[nH]c1=O (stereo not given)	ALR H2O2 inh 99 (no result: N-glyco inh)
CN1CCN(/N=C/c2ccc(N(C)c3ccccc3)cc2)CC1	ALR H2O2 inh 99.1
Cc1ccc(C(=O)Nc2ccc(N3CCCC3)cc2)c(C)c1	none
CC(=O)N1CCN=C1SCc1cccc(C)c1	ALR H2O2 inh 96.1
O=C(O)C1C2CCC(O2)C1C(=O)Nc1ccc(F)c(Cl)c1 (stereo not given)	none
COc1cc(-c2coc3c(C(=O)NC4CCCCC4)cccc23)ccc1O	none (no result: ALR H2O2 inh, T cell HTS)
CCOc1c(O)ccc(/C=C2\SC(=S)NC2=O)c1[N+](=O)[O-]	ALR H2O2 inh 99
Nc1c(/C=C2/C=CC(=O)C(O)=C2)c(=O)nc2sc(CC(=O)N3CCCCC3)nn12	ALR H2O2 inh 99
Cc1ccc(C(=O)Nc2ccccc2N2CCCC2)cc1	ALR H2O2 inh 99
CCOC(=O)c1c(NC(=O)COC(=O)c2ccccn2)sc(C)c1C	none (no result: ALR H2O2 inh)
CN1CCc2c1nc1ccccc1c2N (tested in a mixture with another compound)	none
O=C(Cc1ccccc1)NNC(=S)NC(=O)c1cccs1	ALR H2O2 inh 97.0
Cc1cccc(Nc2nc(-c3ccc(F)cc3)cs2)n1	none
CCCc1[nH]n(-c2nc3ccccc3s2)c(=O)c1C=NCC(C)C	none
COc1cccc(N2CCN(c3ccc4nnc(CCC(=O)Nc5ccc(C)cn5)n4n3)CC2)c1	none
Cc1noc(NS(=O)(=O)c2ccc(NC(=O)c3ccoc3C)cc2)c1C	none
O=C(NNC(=O)c1cccs1)c1ccccc1	none
CCN(C(=O)COC(=O)/C=C/c1ccc(O)c(OC)c1)C1CCS(=O)(=O)C1 (stereo not given)	ALR H2O2 inh 98.2
COc1ccc(-c2cc(-c3cc(C)ccc3O)[nH]n2)cc1	none
C=CCn1c(NCc2cc(C)ccc2O)nc2ccccc21	ALR H2O2 inh 97.6
CC(C)(C)OC(=O)N(CCc1ccccc1)Cc1ccccc1OCc1cccc(NC(=O)C2CCC2)c1	none (no result: ALR H2O2 inh, T cell HTS)
COc1ccc(C(=O)Nc2ccccc2N2CCCC2)cc1	ALR H2O2 inh 94
Nc1nc(Nc2cccc(Cl)c2)n[nH]1	none
O=C(O)CN1C(=O)/C(=C\c2ccccc2OCc2ccccc2)SC1=S	none (no result: ALR H2O2 inh, T cell HTS)
Cc1ccc(NC(=O)C2CCCN2C(=O)c2cccs2)c(C)c1 (stereo not given)	none
O=C(O)c1ccccc1C(=O)Nn1cnnc1	none
CCN(CC)c1ccc(NC(=O)CN2CCN(CC(=O)Nc3ccccc3F)CC2)cc1	ALR H2O2 inh 99
CCCN(CCC)S(=O)(=O)c1ccc(C(=O)Nc2ccc(OCC(=O)N3CCOCC3)cc2)cc1	N-glyco inh 40.4
CC(C)c1ccc(NC(=O)CSc2nc3ncccc3[nH]2)cc1	none
Cc1ccc(S(=O)(=O)N2CCN=C2SCc2cccnc2)cc1	ALR H2O2 inh 98
Cc1cc(C)n(-c2nnc(C)n2/N=C/c2ccco2)n1	none
Cc1ccc(S(=O)(=O)NC(CC(C)C)C(=O)N2CC(C)OC(C)C2)cc1 (stereo not given)	none
O=c1[nH]c(/C=C/c2ccc(Br)cc2)nc2ccccc12	none
COc1ccc(S(=O)(=O)N2CCN=C2SCc2cccc(C)c2)cc1	none
O=C(C1CCC(CNc2c(N3CCCCC3)c(=O)c2=O)CC1)N1CCCCC1 (stereo not given)	none
CCN(CCNC(=O)c1ccc(C#N)cc1)c1cccc(C)c1	ALR H2O2 inh 98
COc1cccc(C(=O)Nc2cc3c(cc2N2CCCC2)n(C)c(=O)n3C)c1	ALR H2O2 inh 99
O=C(c1ccccc1)N1CCN(c2ccc(NCc3ccc4c(c3)OCO4)cc2)CC1	ALR H2O2 inh 89
Cc1ccc(NC(=O)CSc2nc3ncc(Br)cc3[nH]2)cc1C	none
Cc1nn(C)c(C)c1CNC(=O)c1cc2n(n1)C(C(F)(F)F)CC(c1cccs1)N2 (stereo not given)	none
COc1ccc(C(=O)c2ccc(-c3ccc(OC)cc3)nc2)cc1	none (no result: ALR H2O2 inh, T cell HTS)
O=C(Cc1c[nH]c2ccccc12)NCc1ccccc1F	none
COCCNC(=O)C1(C)CCN(C(=O)c2ccc3sccc3c2)C1 (stereo not given)	none (no result: ALR H2O2 inh, T cell HTS)
CCn1cc(SCC(N)=O)c2ccccc21	ALR H2O2 inh 96
CCOc1ccc(N2C(=O)Nc3ccccc3C2(O)C(=O)N2CCN(c3ccccn3)CC2)cc1 (stereo not given)	N-glyco inh 27
COCCCN1C(=O)C(CC(=O)NCCN2CCOCC2)CC(C(=O)N(C)C)=C1C (stereo not given)	none (no result: ALR H2O2 inh, T cell HTS)
CC(=NNc1ccc([N+](=O)[O-])cn1)c1ccc(N)cc1	none (no result: ALR H2O2 inh, T cell HTS)
Cc1ccc(O)c(CNc2nc3ccccc3n2C(C)C)c1	ALR H2O2 inh 98.1
COc1cc(/C=N/NC(=O)c2cc(-c3cccn3C)n[nH]2)cc(OC)c1OC	N-glyco inh 68
CCOC(=O)/C=C/C(=O)OCC(=O)Nc1ccc(Cl)cc1Cl	ALR H2O2 inh 96
O=C(N/N=C/c1cccnc1)c1ccc2ccccc2c1O	none
CCOCCCNC(=O)c1ccc(-n2c(=S)[nH]c3ccccc3c2=O)cc1	ALR H2O2 inh 84
CSc1nccc(NC(=O)c2cccc(Br)c2)n1	none
Cc1ccc(NC(=O)COc2ccc(/C(N)=N/O)cc2)cc1C	ALR H2O2 inh 99
CC(C)Oc1ccc(S(=O)(=O)N2CCCCC2)cc1NC(=O)CN1C(=O)NC2(CCCC2)C1=O	none
Cc1cc(Br)ccc1NC(=O)CN(C)C(=O)COc1cccc2c1OC(C)(C)C2	none
COc1ccc(NC(NC(=O)c2cccnc2)C(Cl)(Cl)Cl)cc1 (stereo not given)	ALR H2O2 inh 99
CC1=C(C(=O)N2CCOCC2)CC(CC(=O)NC2CCCCC2)C(=O)N1Cc1ccccc1 (stereo not given)	none (no result: ALR H2O2 inh, T cell HTS)
CC(=O)NC1CC2CCCC(C1)N2C(=O)Nc1c(C)cccc1C (stereo not given)	none (no result: ALR H2O2 inh, T cell HTS)
CCOc1ccc2oc(C(=O)N(CCOC)c3c(N)n(CC(C)C)c(=O)[nH]c3=O)c(C)c2c1	none
CC1(NCc2ccc(Cl)cc2)COP(=O)(NCc2ccccc2)OC1 (stereo not given)	none (no result: ALR H2O2 inh, T cell HTS)
CCOC(=O)c1ccc(NC(=O)CSCc2ccco2)cc1	ALR H2O2 inh 100
